Furin inhibitor = human furin inhibitors, primary screen, biochemical, fluorescence intensity; AID 463115, 2010; purified furin, fluorogenic substrate cleavage; inhibition, % at 20 µM or 30 µM; actives 0.061% (n = 220,000); P09958; in the data active means inhibition above about 25%
JMJD2C inh = inhibitors of GASC-1 histone demethylase, primary screen, biochemical, fluorescence, DELFIA europium; Lysine-specific demethylase 4C (Homo sapiens), Q9H3R0; GST-JMJD2C(1-420) H3K9me3 demethylation; inhibition, % at 2.35 µM; actives 0.069% (n = 330,000); AID 2099, 2009;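 active means more than half of a compound's replicate wells show inhibition beyond 50%, single wells judged on their own value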;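 further: signal counts dimethyl H3K9 product captured on neutravidin plate; 0% = median of DMSO wells and 100% = 0.3 times that DMSO median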
Target sequence (Q9H3R0 1-420 limits assumed): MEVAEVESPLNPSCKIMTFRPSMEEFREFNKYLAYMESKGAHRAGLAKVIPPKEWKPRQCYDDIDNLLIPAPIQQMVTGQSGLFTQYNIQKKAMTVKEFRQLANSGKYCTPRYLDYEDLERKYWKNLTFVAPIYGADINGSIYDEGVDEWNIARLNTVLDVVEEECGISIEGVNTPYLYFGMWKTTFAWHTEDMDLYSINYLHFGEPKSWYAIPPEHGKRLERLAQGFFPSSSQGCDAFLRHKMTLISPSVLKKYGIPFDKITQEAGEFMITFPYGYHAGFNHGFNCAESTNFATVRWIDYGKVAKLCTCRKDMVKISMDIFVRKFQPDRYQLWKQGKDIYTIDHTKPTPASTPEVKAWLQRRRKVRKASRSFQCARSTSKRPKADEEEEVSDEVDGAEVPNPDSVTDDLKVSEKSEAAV
NR2E3 ag-1 = inhibitors of NR2E3-RetCOR corepressor binding, primary screen, NR2E3 agonist project, biochemical, TR-FRET, GST-NR2E3, biotin-RetCOR; actives 0.12% (n = 320,000); Photoreceptor-specific nuclear receptor (Homo sapiens), Q9Y5X4; inhibition of corepressor binding, % at 4.78 µM; 1536-well; AID 2300, 2010;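 active means percent inhibition above the cutoff of mean plus 3 SD of all tested compounds, set per screening campaign, cut at about 20% in these data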;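 further: 0% = DMSO wells and 100% = biotin wells as full block of FRET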
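Test system: GST-NR2E3 and biotin-RetCOR proteins | Quantity: 1.35 nM GST-tagged NR2E3 final | Medium: Tris pH 7.5 | Also added: 7 nM biotin-RetCOR | Dosing: Compound at 4.8 µM, single dose | Timing: 5 h at 4 °C | Detection: Time-resolved FRET | Read-out basis: Percent inhibition | Benchmarks: Biotin wells as high control, 0.6% DMSO wells as low control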
EP2 antag = human EP2 receptor antagonists, primary screen, TR-FRET cAMP, C6 glioma cells | AID 1422, 2008 | C6 glioma cells expressing human EP2; cells stimulated with saturating PGE2 | actives 0.52% (n = 260,000) | Prostaglandin E2 receptor EP2 subtype (Homo sapiens), P43116 | inhibition, % at 25 µM;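 active means percent inhibition above 40 after rounding to a whole number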;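 further: rat C6 glioma host cells with rolipram phosphodiesterase inhibitor present; the protocol text gives 20 µM as final concentration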
NR2E3 ag-2 = NR2E3 agonists in two-hybrid cells, primary screen, cell-based, luminescence, CHO-S, Gal4-NCOR/VP16-NR2E3; inhibition of corepressor binding, % at 3.98 µM; AID 602229, 2012; luciferase; actives 0.35% (n = 360,000); Photoreceptor-specific nuclear receptor (Homo sapiens), Q9Y5X4;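 active means inhibition above the mean of all tested compounds plus 3 SD, cut at about 70% in these data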;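 further: 0% = DMSO with NR2E3 transfected cells and 100% = cells lacking NR2E3 construct; higher means lower luciferase signal from less NR2E3 corepressor binding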
EP2 mod = EP2 receptor modulators, cAMP readout, primary screen, cell-based, HTRF cAMP, PGE2 stimulation | actives 0.83% (n = 260,000) | induction, % at 25 µM | Prostaglandin E2 receptor EP2 subtype (Homo sapiens), P43116 | EP2-expressing cells, cAMP HTRF FRET, PGE2 co-stimulation | AID 940, 2007;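 active means compounds whose cAMP rise, as percent of the full-agonist control response, exceeds 60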;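 further: rat C6 glioma line stably carrying human EP2 under a CMV promoter; the protocol text gives 20 µM as final concentration; 100% = response of wells given 1 µM PGE2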
* hit, by the source's call; / = no result shown; ! = not active in a repeat. Rows were chosen to be rich in hits. Some 1.3% of all compounds tested hit in one or more screens of this group.

SMILES	Furin inhibitor	JMJD2C inh	NR2E3 ag-1	EP2 antag	NR2E3 ag-2	EP2 mod
O=C(Nc1ccc(Cl)cc1)N1CCN(c2ccccc2)CC1	-6.0	51.9*	-1.8	24.3	1.0	-22.5
COc1ccc(C2C(C(=O)c3ccc(C)o3)=C(O)C(=O)N2Cc2cccnc2)cc1 (stereo unspecified)	/	-22.1	11.2	/	-21.8	/
O=C(Nc1ccc2c(c1)OCCO2)C1CC1c1ccccc1 (stereo unspecified)	-8.1	1.8	3.2	3.7	-24.8	0.8
COc1ccccc1CN(CCCn1ccnc1)Cc1cccnc1	/	/	/	8.8	/	-14.3
CCOc1ccccc1-n1c(SCC(=O)Nc2ccc(C(=O)OC)cc2)nc2ccccc2c1=O	/	/	/	10.9	/	39.3
C=CCC(NCc1ccccc1)c1ccc(C)o1 (stereo unspecified)	-20.5	3.9	2.4	6.5	-19.8	38.8
Cc1cc2c(cc3c(=O)n(CC(=O)N4CC(C)CC(C)C4)nc(C)n32)s1 (stereo unspecified)	/	/	/	/	/	-7.7
COc1ccc(NC(=O)/C(Cl)=C(/Cl)S(=O)(=O)Cc2ccc(C)cc2)cn1	-21.8	5.0	/	8.5	86.2*	-40.0
CCC(c1nnnn1C1CCCCC1)N(Cc1ccco1)Cc1cc2c(C)ccc(C)c2[nH]c1=O (stereo unspecified)	/	/	/	12.7	/	76.5*
CCOP(=O)(OCC)c1nc(Cc2ccccc2)oc1NCc1ccccc1	-8.3	-1.6	-5.0	18.8	9.4	3.2
Cc1cc(Cl)ccc1OCCCC(=O)N1CCOCC1	28.8*	1.9	-4.0	9.2	-43.0	5.3
COc1ccc(NC(=O)CSc2ncc(-c3ccccc3)n2Cc2ccco2)c(OC)c1	/	/	/	4.7	/	45.4
Cc1cc(-c2cnc(C)nc2C2CCCN(C(=O)Cc3cccs3)C2)on1 (stereo unspecified)	/	/	/	/	/	-16.9
O=P(c1ccccc1)(c1ccccc1)c1nc(-c2ccccc2)oc1N1CCOCC1	-5.4	-10.7	0.5	10.0	-4.0	41.8
COc1ccc(CN2CCC(NC(C)=O)(c3ccc(F)cc3)CC2)cc1OC(C)C	/	/	/	3.8	/	-39.4
O=C(Cn1nc(-c2ccc(Cl)cc2)ccc1=O)NCC1COCCO1 (stereo unspecified)	/	71.4*	3.2	/	11.5	/
NS(=O)(=O)c1ccc(CCNC(=O)CSc2ccccc2)cc1	-24.9	50.8*	5.9	8.1	-9.6	-5.4
Cc1cc(N2CCOCC2)nc(N2CC(C)CC(C)C2)n1 (stereo unspecified)	/	/	/	9.4	/	-16.6
O=C(NCc1cccs1)c1cccnc1C(=O)O	-12.4	58.6*	-2.7	4.8	-4.2	15.6
O=C(c1ccc2c(c1)OCO2)N1CCC(c2[nH]ncc2-c2ccncc2)CC1	/	/	/	/	/	-10.4
COC(=O)c1ccc(C2C(C#N)=C(N)Oc3cc(C)oc(=O)c32)cc1 (stereo unspecified)	/	/	/	12.7	/	-6.6
CCOc1cccc2sc(NC(=O)CC)nc12	-15.7	3.9	7.0	19.2	13.0	27.6
OCc1cc(C(O)CNCCCCCCOCCCCc2ccccc2)ccc1O (stereo unspecified)	/	1.5	4.6	17.5	-34.9	69.2*
CCCC(c1nnnn1C(C)(C)C)N(Cc1ccccc1)Cc1cc2ccc(C)cc2[nH]c1=O (stereo unspecified)	/	/	/	17.2	/	37.4
CCC(CC)c1nnc(NC(=O)CCCOc2ccccc2)s1	/	/	/	9.1	/	62.4*
SMILES	Furin inhibitor	JMJD2C inh	NR2E3 ag-1	EP2 antag	NR2E3 ag-2	EP2 mod
COc1ccc2c(c1)[n+]([O-])c(/C(C)=N/NC(N)=S)c(C)[n+]2[O-]	/	/	/	44.1*	/	7.7
O=C(Nc1ccc(Cl)cc1)c1sccc1-n1cccc1	-25.2	2.5	3.3	-0.9	-24.8	62.6*
CCOc1ccc(/C(O)=C2\C(=O)C(=O)N(c3cc(C)on3)C2c2ccccc2OC)cc1 (stereo unspecified)	-17.9	5.7	5.3	40.2*	-35.4	31.9
O=C(O)c1cccc(NC(=S)NC(=O)c2ccc(-c3ccc(Cl)cc3)o2)c1	-17.2	-0.2	5.5	14.4	-11.6	63.8*
O=C(C[N+]1(c2ccccc2)CCOCC1)c1ccccc1	/	/	/	53.4*	/	15.3
COc1ccc(S(=O)(=O)N2c3ccccc3OCC2C(C)(C)C)cc1 (stereo unspecified)	-19.4	-26.8	3.1	4.3	-28.3	62.2*
COc1ccccc1NC(=O)C1=C(C)NC2=C(C(=O)CC(C)(C)C2)C1c1cccs1 (stereo unspecified)	/	/	/	14.7	/	62.8*
Cc1cc(SCC(=O)N/N=C/c2ccc(O)c(O)c2)c(C)cc1Br	-17.3	-13.4	-4.0	49.5*	3.2	-32.9
O=C1CCCC2=C1C(c1ccc3c(c1)OCO3)C1=C(CCCC1=O)N2	/	/	/	9.8	/	-0.6
Nc1ncnc2c1C1(CCCCC1)Cc1ccccc1-2	-13.8	29.9	-1.9	9.2	-14.2	80.5*!
CN1CCN(CCCBr)CC1	/	/	/	41.0*	/	27.6
Cc1ccc2c(c1C)NC(C)CC2C (stereo unspecified)	26.4*	-8.6	2.1	9.0	-2.4	25.2
COc1nc(-c2ccc(Cl)cc2)ccc1-c1noc(C(C)(C)C)n1	/	/	/	8.6	/	8.4
Cc1ccc2cc(CN(Cc3nnnn3C3CCCC3)C3CCCCC3)c(=O)[nH]c2c1	/	/	/	9.2	/	1.1
CN1CC(c2ccccc2)C2(SC(=S)N(Cc3ccco3)C2=O)C12C(=O)Nc1ccccc12 (stereo unspecified)	-11.2	9.8	2.5	8.7	1.6	60.6*
CCC(C)(C)n1nnnc1CN(Cc1cccnc1)Cc1cc2cc(C)cc(C)c2[nH]c1=O	/	/	/	9.1	/	24.1
CCOc1ccccc1NC(=S)N1CCC(NC(=O)c2ccc(C)cc2)CC1	/	/	/	9.0	/	-80.7
Cc1cc2nc(SCC(=O)N(C)C)c3c(c2cc1C)CCCC3	-4.7	-0.4	2.7	13.3	41.9	61.6*
O=C1N[C@@H](Cc2ccccc2)COC(=O)[C@@H](Cc2ccc(F)cc2)C/C=C\C[C@@H]1CC(=O)N(CCO)Cc1ccccc1	/	12.3	/	/	-16.9	/
C[N+]1(CCC(=O)c2ccco2)CC2CCC(CC2)C1 (stereo unspecified)	/	/	/	45.2*	/	15.1
CCS(=O)(=O)c1ccc(Sc2nncn2C)c([N+](=O)[O-])c1	-5.4	-4.2	-0.9	15.4	-13.6	12.2
CC(=O)O[C@@H]1CC2C(C)(C)[C@H](O)C=C[C@]2(C)C2CC[C@@]3(C)[C@H](c4ccoc4)OC(=O)C4OC43[C@@]21C (stereo partly specified)	/	/	/	11.0	/	12.0

Compound activity as filed in PubChem.
